Assay results taken from ChEMBL document CHEMBL1137101, “3-Hydroxy-4-arylsulfonyltetrahydropyranyl-3-hydroxamic acids are novel inhibitors of MMP-13 and aggrecanase” (Bioorg Med Chem Lett, 2004).
pIC50: −log10 of the molar value.

Experiments:
[1] = target: T1, Interstitial collagenase (Homo sapiens, UniProt P03956); experiment: Inhibitory concentration against matrix metalloprotease 1
T1 sequence (P03956 whole entry): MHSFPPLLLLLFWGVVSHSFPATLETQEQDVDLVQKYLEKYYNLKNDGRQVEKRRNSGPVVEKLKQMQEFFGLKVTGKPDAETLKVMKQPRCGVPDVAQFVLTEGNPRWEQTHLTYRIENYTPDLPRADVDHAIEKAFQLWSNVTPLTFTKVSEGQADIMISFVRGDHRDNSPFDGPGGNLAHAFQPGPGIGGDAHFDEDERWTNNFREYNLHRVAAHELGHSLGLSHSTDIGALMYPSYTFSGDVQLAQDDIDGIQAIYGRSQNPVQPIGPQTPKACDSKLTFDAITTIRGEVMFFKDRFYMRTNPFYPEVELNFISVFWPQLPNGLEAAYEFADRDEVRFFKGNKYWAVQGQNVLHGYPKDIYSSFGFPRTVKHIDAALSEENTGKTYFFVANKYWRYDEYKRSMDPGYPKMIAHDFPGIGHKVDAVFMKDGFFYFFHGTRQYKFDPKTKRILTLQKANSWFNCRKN

[2] = target: Collagenase 3 (Homo sapiens, UniProt P45452); experiment: Inhibitory concentration against matrix metalloprotease 13
[3] = target: T2, A disintegrin and metalloproteinase with thrombospondin motifs 4 (Homo sapiens, UniProt O75173); experiment: Inhibitory concentration against aggrecanase
T2 sequence (O75173 whole entry): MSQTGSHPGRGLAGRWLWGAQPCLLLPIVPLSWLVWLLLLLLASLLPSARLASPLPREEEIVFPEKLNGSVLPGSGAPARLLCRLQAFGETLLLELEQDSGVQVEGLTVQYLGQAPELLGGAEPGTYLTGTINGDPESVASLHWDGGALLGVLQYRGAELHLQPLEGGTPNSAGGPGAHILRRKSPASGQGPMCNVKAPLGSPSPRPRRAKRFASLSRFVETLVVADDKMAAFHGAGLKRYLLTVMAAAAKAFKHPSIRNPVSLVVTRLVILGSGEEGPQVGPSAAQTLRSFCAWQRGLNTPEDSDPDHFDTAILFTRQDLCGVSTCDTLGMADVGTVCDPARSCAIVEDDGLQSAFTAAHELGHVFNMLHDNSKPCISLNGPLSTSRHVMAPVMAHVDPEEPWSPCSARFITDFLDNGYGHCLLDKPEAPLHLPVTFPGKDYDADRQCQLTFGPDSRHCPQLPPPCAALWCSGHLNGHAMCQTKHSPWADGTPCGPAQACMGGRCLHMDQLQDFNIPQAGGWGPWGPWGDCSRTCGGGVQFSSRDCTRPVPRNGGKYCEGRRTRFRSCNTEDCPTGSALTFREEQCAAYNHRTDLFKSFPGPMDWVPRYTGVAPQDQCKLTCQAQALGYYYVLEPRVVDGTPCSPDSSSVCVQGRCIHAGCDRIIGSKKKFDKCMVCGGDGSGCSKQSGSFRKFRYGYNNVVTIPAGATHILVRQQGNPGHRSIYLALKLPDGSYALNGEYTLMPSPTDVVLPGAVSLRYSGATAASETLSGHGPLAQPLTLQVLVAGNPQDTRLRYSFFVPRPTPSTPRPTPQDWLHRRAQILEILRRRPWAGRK
Summary of the method: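 Cell-based assay in porcine chondrocytes. Aggrecan GAG chains labelled by culture with ³⁵S sulfate, then unincorporated label washed out. Aggrecan degradation stimulated with IL-1a (5ng/mL).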

[4] = Inhibition of TNF alpha converting enzyme (TACE, ADAM17)
[5] = Oral bioavailability in rat; type: ADME, organism-based; conditions: in vivo
Summary of the method: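 Oral dose given to rat as a suspension in 0.5% aqueous methylcellulose.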

[6] = target: Matrix metalloproteinase-9 (Homo sapiens, UniProt P14780); experiment: Inhibition of matrix metalloprotease 9
[7] = target: Macrophage metalloelastase (Homo sapiens, UniProt P39900); experiment: Inhibition of matrix metalloprotease 12
[8] = target: Stromelysin-1 (Homo sapiens, UniProt P08254); experiment: Inhibition of matrix metalloprotease 3
[9] = Half life in rat; type: ADME, organism-based; conditions: in vivo
Summary of the method: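 Rat PK after IV bolus of 5mg/kg in glycerol formal. Blood drawn from the jugular vein at 5, 15, 30 min and 1, 2, 4, 6, 8, 24 h. Plasma diluted with an equal volume of water, extracted with MTBE, drug measured by LC–MS/MS. Parameters from noncompartmental analysis.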

[10] = target: Matrix metalloproteinase-14 (Homo sapiens, UniProt P50281); experiment: Inhibition of matrix metalloprotease 14

Chain of Stromelysin-1 (P08254 whole entry): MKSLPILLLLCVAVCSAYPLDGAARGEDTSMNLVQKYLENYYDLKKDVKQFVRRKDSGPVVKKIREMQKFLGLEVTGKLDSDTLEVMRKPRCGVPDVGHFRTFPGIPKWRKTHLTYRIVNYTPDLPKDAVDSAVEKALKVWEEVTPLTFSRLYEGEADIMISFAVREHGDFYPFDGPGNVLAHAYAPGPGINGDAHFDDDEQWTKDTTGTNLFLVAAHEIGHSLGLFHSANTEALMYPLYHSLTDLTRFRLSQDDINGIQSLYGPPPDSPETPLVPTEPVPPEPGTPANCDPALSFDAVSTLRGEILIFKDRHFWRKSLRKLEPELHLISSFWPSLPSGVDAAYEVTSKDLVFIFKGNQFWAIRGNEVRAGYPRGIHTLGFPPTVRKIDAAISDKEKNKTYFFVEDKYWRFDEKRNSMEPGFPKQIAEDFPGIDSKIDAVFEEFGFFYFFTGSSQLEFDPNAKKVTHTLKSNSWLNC
Chain of Matrix metalloproteinase-9 (P14780 whole entry): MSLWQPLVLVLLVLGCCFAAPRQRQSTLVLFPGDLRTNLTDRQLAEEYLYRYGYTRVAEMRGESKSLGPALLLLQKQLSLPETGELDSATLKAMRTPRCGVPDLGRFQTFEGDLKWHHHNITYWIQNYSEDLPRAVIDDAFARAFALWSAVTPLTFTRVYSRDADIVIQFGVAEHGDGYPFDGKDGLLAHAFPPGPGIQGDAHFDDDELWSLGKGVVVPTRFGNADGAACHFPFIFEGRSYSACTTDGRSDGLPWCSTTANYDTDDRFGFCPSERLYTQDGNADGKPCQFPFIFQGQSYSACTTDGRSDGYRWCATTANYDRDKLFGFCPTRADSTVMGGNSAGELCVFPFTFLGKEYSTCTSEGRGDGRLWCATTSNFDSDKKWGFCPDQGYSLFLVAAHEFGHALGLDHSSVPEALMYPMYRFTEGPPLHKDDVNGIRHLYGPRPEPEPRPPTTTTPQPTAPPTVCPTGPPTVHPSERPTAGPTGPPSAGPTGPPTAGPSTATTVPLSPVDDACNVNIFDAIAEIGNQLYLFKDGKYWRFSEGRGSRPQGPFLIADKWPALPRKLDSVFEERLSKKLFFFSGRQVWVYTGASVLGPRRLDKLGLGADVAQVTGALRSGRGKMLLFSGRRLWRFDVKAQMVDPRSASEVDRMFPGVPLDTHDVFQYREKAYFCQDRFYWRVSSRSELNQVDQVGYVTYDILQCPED
Chain of Macrophage metalloelastase (P39900 whole entry): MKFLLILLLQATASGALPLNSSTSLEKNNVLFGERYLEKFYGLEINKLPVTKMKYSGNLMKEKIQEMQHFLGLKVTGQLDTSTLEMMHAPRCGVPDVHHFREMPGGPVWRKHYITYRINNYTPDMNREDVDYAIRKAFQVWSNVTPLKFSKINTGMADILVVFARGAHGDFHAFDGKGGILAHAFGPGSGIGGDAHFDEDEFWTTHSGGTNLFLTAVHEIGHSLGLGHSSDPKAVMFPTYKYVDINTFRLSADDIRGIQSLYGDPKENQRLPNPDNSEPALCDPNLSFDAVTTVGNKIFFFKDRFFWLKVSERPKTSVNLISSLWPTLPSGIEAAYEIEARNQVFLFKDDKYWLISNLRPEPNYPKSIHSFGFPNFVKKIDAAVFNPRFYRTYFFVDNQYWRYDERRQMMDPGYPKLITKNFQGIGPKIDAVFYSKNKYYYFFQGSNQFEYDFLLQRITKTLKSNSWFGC

| Compound | pIC50 [1] | pIC50 [2] | pIC50 [3] | other results |
| --- | --- | --- | --- | --- |
| Cc1ccc(-c2ccc(S(=O)(=O)[C@@H]3CCOC[C@]3(O)C(=O)NO)cc2)cc1 | > 7.52 | 9.41 | < 6.00 |  |
| CO[C@]1(C(=O)NO)COCC[C@H]1S(=O)(=O)c1ccc(OCc2ccccc2Cl)cc1 |  | 7.42 | 7.00 |  |
| Cc1ccccc1-c1ccc(S(=O)(=O)[C@@H]2CCOC[C@]2(O)C(=O)NO)cc1 | 5.00 | 6.85 | < 6.00 |  |
| CO[C@]1(C(=O)NO)COCC[C@H]1S(=O)(=O)c1ccc(OCc2ccc(Cl)cc2Cl)cc1 |  | 7.34 | 7.00 |  |
| Cc1cccc(-c2ccc(S(=O)(=O)[C@@H]3CCOC[C@]3(O)C(=O)NO)cc2)c1 | > 7.52 | 9.37 | < 6.00 |  |
| Cc1ccc(COc2ccc(S(=O)(=O)[C@@H]3CCOC[C@]3(O)C(=O)NO)cc2)cc1 | 5.27 | 8.89 | < 6.00 |  |
| O=C(NO)[C@H]1C[C@@H](O)CCN1S(=O)(=O)c1ccc(OCc2ccccc2Cl)cc1 |  | 7.92 |  | pIC50 [4]: 7.44 |
| O=C(NO)[C@@]1(O)COCC[C@H]1S(=O)(=O)c1ccc(OCc2cccc(Cl)c2)cc1 | 5.10 | 8.62 | < 6.00 |  |
| O=C(NO)[C@@]1(O)COCC[C@H]1S(=O)(=O)c1ccc(OCc2c(Cl)cccc2Cl)cc1 | < 4.52 | < 6.52 | < 6.00 |  |
| Cc1ccccc1Oc1ccc(S(=O)(=O)[C@@H]2CCOC[C@]2(O)C(=O)NO)cc1 | 5.33 | 8.01 | < 6.00 |  |
| Cc1cccc(Oc2ccc(S(=O)(=O)[C@@H]3CCOC[C@]3(O)C(=O)NO)cc2)c1 | 6.57 | 8.96 | < 6.00 |  |
| Cc1ccccc1COc1ccc(S(=O)(=O)[C@@H]2CCOC[C@]2(O)C(=O)NO)cc1 | 4.92 | 7.68 | 7.26 |  |
| Cc1ccc(Oc2ccc(S(=O)(=O)[C@@H]3CCOC[C@]3(O)C(=O)NO)cc2)cc1 | 6.92 | 9.00 | < 6.00 |  |
| O=C(NO)[C@@]1(O)COCC[C@H]1S(=O)(=O)c1ccc(OCc2ccc(Cl)cc2)cc1 | 5.85 | 9.06 | 6.48 |  |
| Cc1cccc(C)c1COc1ccc(S(=O)(=O)[C@@H]2CCOC[C@]2(O)C(=O)NO)cc1 | < 4.52 | < 6.52 | < 6.00 |  |
| Cc1cccc(COc2ccc(S(=O)(=O)[C@@H]3CCOC[C@]3(O)C(=O)NO)cc2)c1 | 4.66 | 8.30 | < 6.00 |  |
| Cc1ccc(COc2ccc(S(=O)(=O)[C@@H]3CCOC[C@]3(O)C(=O)NO)cc2)c(C)c1 | 4.72 | 7.77 | 6.43 |  |
| O=C(NO)[C@@]1(O)COCC[C@H]1S(=O)(=O)c1ccc(OCc2cccc(Cl)c2Cl)cc1 | 4.89 | 7.82 | 6.85 |  |
| O=C(NO)[C@@]1(O)COCC[C@H]1S(=O)(=O)c1ccc(OCc2ccc(Cl)cc2Cl)cc1 | 6.04 | 9.02 | 8.09 | bioavailability [5]: 7%; pIC50 [6]: 8.28; pIC50 [7]: 9.02; pIC50 [8]: 7.26; half-life [9]: 5 h; pIC50 [10]: 6.82 |
| Cc1ccc(C)c(COc2ccc(S(=O)(=O)[C@@H]3CCOC[C@]3(O)C(=O)NO)cc2)c1 | < 4.52 | 6.52 | 7.59 |  |
| O=C(NO)[C@@]1(O)COCC[C@H]1S(=O)(=O)c1ccc(OCc2ccccc2Cl)cc1 | 5.55 | 8.57 | 7.40 |  |
| O=C(NO)[C@@]1(O)COCC[C@H]1S(=O)(=O)c1ccc(OCc2ccccc2C(F)(F)F)cc1 | < 4.52 | 7.55 | 6.66 |  |
| O=C(NO)[C@@]1(O)COCC[C@H]1S(=O)(=O)c1ccc(OCc2cc(Cl)ccc2Cl)cc1 | 4.57 | 7.89 | 7.06 |  |
